Source: ChEMBL document CHEMBL1123810, “Synthesis and cardiotonic activity of a series of substituted 4-alkyl-2(1H)-quinazolinones” (J Med Chem, 1987)

Experiments:
Canis familiaris [1] = experiment: Effect on arterial blood pressure (MAP) in anesthetized open-chest dogs at 8.75 mg/kg intravenous dose; format: functional, Canis lupus familiaris
Method in brief: (§1)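 Pentobarbital-anesthetized (45 mg/kg i.p.), ventilated mongrel dogs, open chest. MAP came from a femoral artery cannula, HR from a cardiotachometer triggered by the pressure pulse, and CF from a right-ventricle strain gauge. Compound in 10% DMF/saline or as the HCl salt in saline was infused iv in 3–4 stepwise rising doses, each over 5 min. Responses are % change from predrug control at the maximum dose given.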

Canis familiaris [2] = experiment: Effect on heart rate (HR) in anesthetized open-chest dogs at 8.75 mg/kg intravenous dose; format: functional, Canis lupus familiaris; method in brief: as §1
Canis familiaris [3] = experiment: Effect on myocardial contractile force (CF) in anesthetized open-chest dogs at 8.75 mg/kg intravenous dose; format: functional, Canis lupus familiaris, Myocardium; method in brief: as §1
Canis familiaris [4] = experiment: Effect that produces a 50% increase in myocardial contractile force (CF) above control in anesthetized open-chest dogs at 8.75 mg/kg intravenous dose; format: functional; settings: Canis lupus familiaris, Myocardium
Method in brief: (§2)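 Anesthetized (pentobarbital 45 mg/kg i.p.), artificially respired mongrel dogs with right thoracotomy. Contractile force was read by a strain gauge on the right ventricle. Compound was given in 10% DMF in saline, or as the HCl salt in saline, by femoral vein infusion in 3–4 stepwise increasing doses, each over 5 min. ED50 (mg/kg iv) is the dose giving a 50% CF rise over control, taken from 3–4 point dose–response curves by graphic estimation (n = 1, 2 dogs) or linear regression (n ≥ 3).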

[5] = molecular target: Phosphodiesterase 3 (Canis familiaris); experiment: Inhibitory activity against canine cardiac fraction III cyclic AMP phosphodiesterase (PDE III)
Canis familiaris [6] = experiment: Effect on arterial blood pressure (MAP) in anesthetized open-chest dogs at 1.875 mg/kg intravenous dose; format: functional, Canis lupus familiaris; method in brief: as §1
Canis familiaris [7] = experiment: Effect on heart rate (HR) in anesthetized open-chest dogs at 1.875 mg/kg intravenous dose; format: functional, Canis lupus familiaris; method in brief: as §1
Canis familiaris [8] = experiment: 50% increase in myocardial contractile force (CF) above control in anesthetized open-chest dogs at 1.875 mg/kg intravenous dose; format: functional; settings: Canis lupus familiaris, Myocardium; method in brief: as §2
Canis familiaris [9] = experiment: Effect on myocardial contractile force (CF) in anesthetized open-chest dogs at 1.875 mg/kg intravenous dose; format: functional, Canis lupus familiaris, Myocardium; method in brief: as §1
[10] = molecular target: Phosphodiesterase 3 (Canis familiaris); experiment: Inhibition of canine cardiac fraction III cAMP phosphodiesterase (PDE 3) at 1.875 mg/kg intravenous dose
Canis familiaris [11] = experiment: Effect on heart rate (HR) in anesthetized open-chest dogs at 3.75 mg/kg intravenous dose; format: functional, Canis lupus familiaris; method in brief: as §1
Canis familiaris [12] = experiment: 50% increase in myocardial contractile force (CF) above control in anesthetized open-chest dogs at 3.75 mg/kg intravenous dose; format: functional; settings: Canis lupus familiaris, Myocardium; method in brief: as §2
Canis familiaris [13] = experiment: Effect on myocardial contractile force (CF) in anesthetized open-chest dogs at 3.75 mg/kg intravenous dose; format: functional, Canis lupus familiaris, Myocardium; method in brief: as §1
Canis familiaris [14] = experiment: Effect on arterial blood pressure (MAP) in anesthetized open-chest dogs at 3.75 mg/kg intravenous dose; format: functional, Canis lupus familiaris; method in brief: as §1
Canis familiaris [15] = experiment: Effect on arterial blood pressure (MAP) in anesthetized open-chest dogs at 0.875 mg/kg intravenous dose; format: functional, Canis lupus familiaris; method in brief: as §1
Canis familiaris [16] = experiment: Effect on heart rate (HR) in anesthetized open-chest dogs at 0.875 mg/kg intravenous dose; format: functional, Canis lupus familiaris; method in brief: as §1
Canis familiaris [17] = experiment: 50% increase in myocardial contractile force (CF) above control in anesthetized open-chest dogs at 0.875 mg/kg intravenous dose; format: functional; settings: Canis lupus familiaris, Myocardium; method in brief: as §2
Canis familiaris [18] = experiment: Effect on myocardial contractile force (CF) in anesthetized open-chest dogs at 0.875 mg/kg intravenous dose; format: functional, Canis lupus familiaris, Myocardium; method in brief: as §1
[19] = molecular target: Phosphodiesterase 3 (Canis familiaris); experiment: Inhibition of canine cardiac fraction III cAMP phosphodiesterase (PDE 3) at 0.875 mg/kg intravenous dose

| Compound | Change (Canis familiaris [1]) [%] | Change (Canis familiaris [2]) [%] | Change (Canis familiaris [3]) [%] | ED50 (Canis familiaris [4]) [mg/kg] | IC50 [5] [µM] | Change (Canis familiaris [6]) [%] | Change (Canis familiaris [7]) [%] | ED50 (Canis familiaris [8]) [mg/kg] | Change (Canis familiaris [9]) [%] | other results |
| --- | --- | --- | --- | --- | --- | --- | --- | --- | --- | --- |
| COc1cc2nc(O)nc(-c3ccccc3)c2cc1OC | -25 | 7 | 106 | 4.1 | 14 |  |  |  |  |  |
| COc1cc2nc(O)nc(C3CCCC3)c2cc1OC | -19 | 11 | 71 | > 8.75 | 22 |  |  |  |  |  |
| CCc1nc(O)nc2cc(OC)c(OC)cc12 | -28 | 13 | 82 | 3.4 |  |  |  |  |  |  |
| COc1cc2nc(O)nc(Cc3ccccc3)c2cc1OC |  |  |  |  |  | 30 | 3 | > 1.87 | 33 | IC50 [10]: 13 µM |
| Cc1nc(O)nc2ccc(Cl)cc12 | -21 | 33 | 85 | 1.8 |  |  |  |  |  |  |
| COc1ccc2nc(O)nc(C)c2c1 |  |  |  |  |  |  |  |  |  | Change (Canis familiaris [11]): 18%; ED50 (Canis familiaris [12]): 1.32 mg/kg; Change (Canis familiaris [13]): 111%; Change (Canis familiaris [14]): -10% |
| COc1cc2nc(O)nc(C)c2c(OC)c1OC |  |  |  |  |  | -9 | 0 | > 1.87 | 11 |  |
| COc1ccc2nc(O)ncc2c1OC |  |  |  |  |  | -9 | 10 | 1.64 | 101 |  |
| Cc1nc(O)nc2ccc(N3CCN(C)CC3)cc12 |  |  |  |  |  | 0 | 6 | > 1.87 | 10 | IC50 [10]: 300 µM |
| Nc1cc(-c2ccncc2)c[nH]c1=O [INAMRINONE] |  |  |  |  |  | -10 | 12 | 0.38 | 134 |  |
| Cc1nc(O)nc2cc(Cl)c(Cl)cc12 | 1 | 2 | 10 | > 8.75 |  |  |  |  |  |  |
| COc1ccc2c(c(C)nc(=O)n2C)c1OC |  |  |  |  |  | 6 | 5 | > 1.87 | 31 |  |
| COc1cc(OC)c2c(C)nc(O)nc2c1 | -40 | 25 | 97 | 2.08 | 25 |  |  |  |  |  |
| Cc1nc(O)nc2ccccc12 | -8 | 16 | 93 | 3.45 | 138 |  |  |  |  |  |
| Br.Cc1nc(O)nc2ccc(O)c(O)c12 | 8 | 0 | 39 | > 8.75 | 18 |  |  |  |  |  |
| COc1ccc2[nH]c(=O)nc(C)c2c1OC [BEMARINONE] |  |  |  |  |  |  |  |  |  | Change (Canis familiaris [15]): -16%; Change (Canis familiaris [16]): 20%; ED50 (Canis familiaris [17]): 0.23 mg/kg; Change (Canis familiaris [18]): 114%; IC50 [19]: 17 µM |
| Cc1nc(O)nc2ccc(N3CCOCC3)cc12 |  |  |  |  |  |  |  |  |  | Change (Canis familiaris [15]): -10%; Change (Canis familiaris [16]): 13%; ED50 (Canis familiaris [17]): 0.7 mg/kg; Change (Canis familiaris [18]): 59% |
| COc1cc(OC)c2nc(O)nc(C)c2c1 | -6 | 13 | 60 | 7.45 | 190 |  |  |  |  |  |
| COc1cc2c(C)nc(O)nc2c(OC)c1OC |  |  |  |  |  | -4 | 3 | > 1.87 | 10 |  |
| Cc1nc(O)nc2ccc3c(c12)OCO3 |  |  |  |  |  | -14 | 13 | 0.69 | 71 |  |
| COc1cc2nc(O)nc(C(F)(F)F)c2cc1OC | -15 | 0 | 23 | > 8.75 | 100 |  |  |  |  |  |
| Cc1nc(O)nc2ccc(N3CCCCC3)cc12 |  |  |  |  |  |  |  |  |  | Change (Canis familiaris [11]): 35%; ED50 (Canis familiaris [12]): 1.13 mg/kg; Change (Canis familiaris [13]): 116%; Change (Canis familiaris [14]): -21% |
| COc1cc2nc(O)nc(C(C)C)c2cc1OC | -27 | 21 | 112 | 1.39 | 43 |  |  |  |  |  |
| COc1ccc(OC)c2c(C)nc(O)nc12 | -6 | 13 | 54 |  | 129 |  |  |  |  |  |
| CCc1nc(O)nc2ccc(OC)c(OC)c12 |  |  |  |  |  | 9 | 20 | 0.51 | 112 | IC50 [10]: 18 µM |
| COc1cc2nc(O)nc(C)c2cc1OC | -35 | 19 | 90 | 2.42 | 100 |  |  |  |  |  |
| Cc1nc(O)nc2ccc(N(C)C)cc12 | -23 | 23 | 90 | 1.2 | 38 |  |  |  |  |  |
| Cc1nc(O)nc2cc3c(cc12)OCO3 | 1 | 10 | 66 | 5.65 |  |  |  |  |  |  |
